Measurements: ChEMBL document CHEMBL4373727, “Thienopyrimidinone Derivatives That Inhibit Bacterial tRNA (Guanine37-N1)-Methyltransferase (TrmD) by Restructuring the Active Site with a Tyrosine-Flipping Mechanism” (J Med Chem, 2019)
Values after ≈ are worked out from the molar mass of the structure shown. Active and inactive are the calls of the source. The calls are words filed in the database; no cut-off is given here.

What was measured:
[1] = target: T1, tRNA (guanine-N(1)-)-methyltransferase (Staphylococcus aureus (strain NCTC 8325 / PS 47)) (UniProt Q2FZ43); test: Binding affinity to full length Staphylococcus aureus tRNA (guanine(37)-N1)-methyltransferase expressed in Escherichia coli BL21 (DE3) assessed as thermal stabilization of protein by measuring change in melting temperature at 0.1 mM by SYPRO orange based thermal shift assay
T1 sequence (whole entry): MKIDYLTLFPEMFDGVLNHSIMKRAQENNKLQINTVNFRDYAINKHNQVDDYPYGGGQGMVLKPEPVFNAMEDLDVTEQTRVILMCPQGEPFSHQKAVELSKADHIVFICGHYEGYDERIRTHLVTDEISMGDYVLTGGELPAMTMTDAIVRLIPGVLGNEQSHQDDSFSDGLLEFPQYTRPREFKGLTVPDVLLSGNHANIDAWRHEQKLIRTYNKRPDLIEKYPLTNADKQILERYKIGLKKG

[2] = target: T2, tRNA (guanine-N(1)-)-methyltransferase (Pseudomonas aeruginosa (strain ATCC 15692 / DSM 22644 / CIP 104116 / JCM14847 / LMG 12228 / 1C / PRS 101 / PAO1), UniProt Q9HXQ1); test: Inhibition of Pseudomonas aeruginosa tRNA (guanine(37)-N1)-methyltransferase (Leu5 to Asp25 residues) expressed in Escherichia coli BL21 Rosetta (DE3) assessed as reduction in S-adenosyl-L-homocysteine production preincubated for 15 mins followed by 15 uM of tRNALeu(CAG) substrate and SAM addition and measured after 45 mins by MTase-Glo assay
T2 sequence (Q9HXQ1 whole entry): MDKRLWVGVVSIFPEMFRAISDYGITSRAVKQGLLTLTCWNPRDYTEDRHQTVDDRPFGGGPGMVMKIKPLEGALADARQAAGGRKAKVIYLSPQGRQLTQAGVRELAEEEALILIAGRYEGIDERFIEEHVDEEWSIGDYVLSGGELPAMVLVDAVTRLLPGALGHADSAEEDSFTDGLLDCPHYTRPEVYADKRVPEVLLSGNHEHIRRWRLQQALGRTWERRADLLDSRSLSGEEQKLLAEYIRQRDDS
How it was run: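 tRNA competition: same MTase-Glo assay with 8 nM PaTrmD and 2 μM SAM, 15 min preincubation and 45 min reaction at 37 °C. tRNALeu(CAG) at 1.5, 4.5 or 15 μM. IC50 from dose–response curves, duplicate data points.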

[3] = target: T3, tRNA (guanine-N(1)-)-methyltransferase (Mycobacterium tuberculosis (strain ATCC 25618 / H37Rv), UniProt P9WFY7); test: Binding affinity to full length Mycobacterium tuberculosis tRNA (guanine(37)-N1)-methyltransferase expressed in Escherichia coli BL21 (DE3) by surface plasmon resonance assay
T3 sequence (P9WFY7 whole entry): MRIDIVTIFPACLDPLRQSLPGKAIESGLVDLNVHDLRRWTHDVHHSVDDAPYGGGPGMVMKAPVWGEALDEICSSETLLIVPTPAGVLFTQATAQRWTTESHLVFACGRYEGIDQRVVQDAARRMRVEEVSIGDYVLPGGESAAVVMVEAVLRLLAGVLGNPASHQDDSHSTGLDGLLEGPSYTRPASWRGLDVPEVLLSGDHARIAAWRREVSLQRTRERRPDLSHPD
How it was run: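 SPR at 25 °C. His-tagged TrmD (50 μg/mL) captured on an anti-His antibody surface (about 2200 RU), with a blank reference cell. Buffer: 50 mM Tris-HCl pH 8, 150 mM NaCl, 1 mM MgCl2, 1 mM DTT, 0.05% Tween-20. Analyte in 2-fold dilutions, injected lowest to highest at 30 μL/min, 30 s contact, 240 s dissociation. KD from steady-state affinity fit.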

[4] = target: T4, tRNA (guanine-N(1)-)-methyltransferase (Pseudomonas aeruginosa (strain ATCC 15692 / DSM 22644 / CIP 104116 / JCM14847 / LMG 12228 / 1C / PRS 101 / PAO1)) (UniProt Q9HXQ1); test: Binding affinity to Pseudomonas aeruginosa tRNA (guanine(37)-N1)-methyltransferase (Leu5 to Asp25 residues) expressed in Escherichia coli BL21 (DE3) Rosetta T1R cells assessed as thermal stabilization of protein by measuring change in melting temperature at 0.1 mM by SYPRO orange based thermal shift assay
T4 sequence (whole entry): T2 sequence (Q9HXQ1 whole entry)
How it was run: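 Thermal shift: 4 μM TrmD with 5× SYPRO Orange and ligand in 50 mM Tris-HCl pH 8, 150 mM NaCl, 1 mM MgCl2, 1 mM DTT, 0.05% Tween-20. Buffer-only control. Heated from 25 to 95 °C in a real-time PCR instrument, and Tm taken as the unfolding midpoint. Ligand levels: SAH 2 mM, inhibitors 0.1 mM.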

Enterococcus faecalis = test: Antibacterial activity against Enterococcus faecalis ATCC 51299 at 100 uM incubated for 24 hrs; format: functional, organism-based
How it was run: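 Single-concentration screen in brain heart infusion broth. Log-phase cells at ~5×10^5 cells/mL were grown with 100 μM compound for 24 h at 37 °C. Growth was read as OD600 and expressed as a percentage of untreated wells. DMSO and blank controls were included.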

Klebsiella pneumoniae = test: Antibacterial activity against Klebsiella pneumoniae ATCC 13883 incubated for 24 hrs by serial broth microdilution method; format: functional, organism-based
How it was run: (§1)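 Log-phase cultures from four colonies grown overnight at 37 °C, inoculated at ~5×10^5 cells/mL in cation-adjusted Mueller–Hinton broth with serially diluted compound. Grown 24 h at 37 °C, then OD600 read. MIC50/MIC90 are the concentrations giving 50%/90% growth inhibition relative to drug-free controls. Two independent experiments in duplicate.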

Salmonella enteritidis = test: Antibacterial activity against Salmonella enteritidis ATCC 13076 incubated for 24 hrs by serial broth microdilution method; format: functional; conditions: Salmonella enterica subsp. enterica serovar Enteritidis; how it was run: as §1
Pseudomonas aeruginosa = test: Antibacterial activity against Pseudomonas aeruginosa PA14 incubated for 24 hrs by serial broth microdilution method; format: functional, organism-based; how it was run: as §1
Staphylococcus aureus = test: Bactericidal activity against methicillin-resistant Staphylococcus aureus ATCC 43300 assessed as reduction in CFU at 1 to 4 times MIC90 incubated for 24 hrs; format: functional; conditions: ATCC 43300, 24 h, read-out: MBC99.9
Escherichia coli = test: Antibacterial activity against Escherichia coli BW25113 incubated for 24 hrs by serial broth microdilution method; format: functional, organism-based; how it was run: as §1
[5] = tested on: Mycobacterium tuberculosis; test: Antibacterial activity against Mycobacterium tuberculosis ATCC 27294 incubated for 7 days by broth dilution method; format: functional; conditions: ATCC 27294, 168 h
How it was run: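 M. tuberculosis ATCC 27294 in complete 7H9 with 0.05% Tween 80, 0.5% glycerol and 10% ADC. Mid-log cells adjusted to OD600 0.1 and added 1:1 to 2-fold serial compound dilutions (highest 100 μM). Incubated 7 d at 37 °C with shaking at 80 rpm, then OD600 read. Isoniazid positive control. MIC50/MIC90 versus drug-free controls. Biological duplicates.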

Streptococcus pneumoniae = test: Bactericidal activity against Streptococcus pneumoniae ATCC 49619 assessed as reduction in CFU at 1 to 4 times MIC90 incubated for 24 hrs; format: functional; conditions: ATCC 49619, 24 h, read-out: MBC99.9

SMILES | ΔTm [1] [°C] | IC50 [2] [nM] | Kd [3] [nM] | ΔTm [4] [°C] | Activity (Enterococcus faecalis) | MIC50 (Klebsiella pneumoniae) | MIC90 (Klebsiella pneumoniae) | MIC50 (Salmonella enteritidis) | MIC90 (Salmonella enteritidis) | MIC50 (Pseudomonas aeruginosa) | MIC90 (Pseudomonas aeruginosa) | MBC (Staphylococcus aureus) [µM] | MIC50 (Escherichia coli) | MIC90 (Escherichia coli) | MIC50 [5] [µM] | MIC90 [5] [µM] | MBC (Streptococcus pneumoniae) [µM]
NC1CCN(Cc2ccc(CNC(=O)c3csc4nc[nH]c(=O)c34)cc2)CC1 | 1 to 13 | 840 | 10400 | 4 to 29 | inactive | – | – | – | – | – | – | – | – | – | – | – | –
CCCCCCCCNCc1ccc(CNC(=O)c2csc3nc[nH]c(=O)c23)cc1 | – | 260 | 190 | 12 | Active | inactive | inactive | inactive | inactive | inactive | inactive | 54 (≈ 23 µg/mL) | inactive | inactive | 78 (≈ 33.3 µg/mL) | > 100 | > 100
